Active and inactive are the calls of the source.
Experiments:
[1] = target: Alpha-synuclein (Homo sapiens) (UniProt P37840); assay: Inhibition of alpha-synuclein (unknown origin) dimerization transfected in mouse Neuro2a cells assessed as reduction in aggregation at 10 uM incubated for 4 hrs by split Gaussia luciferase-based assay relative to control; values are per cent of control
[2] = target: Prolyl endopeptidase FAP (Homo sapiens) (UniProt Q12884); assay: Inhibition of human FAP expressed in Sf9 insect cells using […] at 1 to 10 uM preincubated for 15 mins followed by substrate addition and measured for 10 mins; conditions: dose 1-10 µM, time 25.0 min
Sequence of Prolyl endopeptidase FAP (Homo sapiens) (Q12884 whole entry): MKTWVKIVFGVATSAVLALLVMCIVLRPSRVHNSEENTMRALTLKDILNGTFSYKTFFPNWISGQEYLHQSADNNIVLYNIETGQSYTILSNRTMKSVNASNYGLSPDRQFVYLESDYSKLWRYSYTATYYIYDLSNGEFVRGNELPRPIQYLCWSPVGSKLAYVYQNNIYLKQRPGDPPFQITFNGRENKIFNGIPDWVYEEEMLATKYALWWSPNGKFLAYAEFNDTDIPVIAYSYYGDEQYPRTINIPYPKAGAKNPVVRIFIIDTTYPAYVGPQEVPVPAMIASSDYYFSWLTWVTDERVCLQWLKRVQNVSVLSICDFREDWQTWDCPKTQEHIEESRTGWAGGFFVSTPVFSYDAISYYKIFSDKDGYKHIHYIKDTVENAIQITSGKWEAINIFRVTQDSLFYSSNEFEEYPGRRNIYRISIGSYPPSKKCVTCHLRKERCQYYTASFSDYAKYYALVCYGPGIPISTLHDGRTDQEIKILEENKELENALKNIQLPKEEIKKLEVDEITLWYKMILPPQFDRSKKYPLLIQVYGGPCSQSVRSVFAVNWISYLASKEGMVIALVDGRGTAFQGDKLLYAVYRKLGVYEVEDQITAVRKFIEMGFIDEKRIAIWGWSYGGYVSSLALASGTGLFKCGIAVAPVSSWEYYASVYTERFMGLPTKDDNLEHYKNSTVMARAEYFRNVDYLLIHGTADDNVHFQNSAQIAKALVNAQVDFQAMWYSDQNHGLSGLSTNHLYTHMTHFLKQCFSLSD
In short: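 Z-Gly-Pro-AMC at 50 μM, pH 8, in 0.05 M Tris-HCl with 0.1% glycerol, 1 mg/mL BSA and 140 mM NaCl. Enzyme preincubated with compound 15 min at 37 °C. AMC release read kinetically at ex 380/em 465 nm for at least 10 min at 37 °C.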

[3] = Permeability of the compound across blood brain barrier in C57BL/6JRccHsd mouse at 1.11 uM, ip measured at 30 mins by LC-MS analysis; type: ADME, organism-based; conditions: 0.5 h
In short: (§1)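 Male C57BL/6JRCcHsd mice, 10 weeks old, dosed 10 mg/kg i.p. in 5% Tween-20 in 0.9% NaCl. Brains collected at 15, 30, 45, 60, 120 and 180 min. Brain compound concentration measured by LC-MS, and AUC0–180 min calculated.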

[4] = Activation of PP2A in HEK293 cells by measuring decrease in ratio between Tyr307 phosphorylated inactive PP2Ac to total PP2Ac incubated for 4 hrs by Western blot analysis; type: cell-based; conditions: Homo sapiens, HEK293, 4 h
In short: (§2)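 HEK-293 cells seeded 500,000/well, attached overnight, then exposed to compound (0.1% DMSO vehicle) for 4 or 24 h. Lysed in RIPA. Western blot with 30 μg protein on 4–20% gels, PVDF transfer, skim-milk block, primary antibody overnight at +4 °C. Detection by chemiluminescence, band OD normalized to β-actin or vinculin. pPP2Ac is the Tyr307-phosphorylated form.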

[5] = tested on: HEK293; assay: Activation of PP2A in HEK293 cells by measuring decrease in ratio between Tyr307 phosphorylated inactive PP2Ac to total PP2Ac at 1 uM incubated for 4 hrs by Western blot analysis; type: cell-based; conditions: Homo sapiens, filed as activator
In short: as §2

[6] = tested on: HEK293; assay: Activation of PP2A in HEK293 cells assessed as decrease in phosphorylated PP2Ac level at 10 uM incubated for 24 hrs by immunoblot analysis; type: cell-based; conditions: Homo sapiens
In short: as §2

[7] = tested on: Mus musculus; assay: (§3) Neuroprotective activity against AAV2-CBA-alpha-synuclein virus vector injected C57BL/6JRccHsd mouse model of Parkinson's disease assessed as change in tyrosine hydroxylase positive dopaminergic neuron immunoreactivity in striatum at 10 mg/kg/day, ip administered for 2 weeks by optical density based analysis; type: functional, organism-based
[8] = tested on: Mus musculus; assay: as §3, with “substantia nigra pars compacta” for “striatum”; type: functional, organism-based
[9] = tested on: HEK293; assay: Activation of PP2A in HEK293 cells assessed as decrease in phosphorylated PP2Ac level at 10 uM incubated for 4 hrs by immunoblot analysis; type: cell-based; conditions: Homo sapiens, filed as activator
In short: as §2

[10] = tested on: Mus musculus; assay: Downregulation of alpha-syn oligomer in C57BL/6JRccHsd mouse substantia nigra pars compacta injected with AAV2-CBA-alpha-synuclein virus at 10 mg/kg/day, ip administered for 2 weeks by optical density based analysis; type: functional, organism-based
In short: (§4)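 Unilateral AAV2-CBA-αSyn was injected above the SNpc of male C57BL/6JRCcHsd mice. Dosing at 10 mg/kg/day i.p. by Alzet minipump began 4 weeks after injection. Brain sections were immunostained for oligomer-specific αSyn and optical density was measured in striatum and SNpc, with n = 7–9/group, reported as mean ± SEM.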

[11] = tested on: SH-SY5Y; assay: Cytotoxicity against human SH-SY5Y cells assessed as cell viability at 1 to 100 uM incubated for 24 hrs by MTT assay; type: toxicity, cell-based; conditions: dose 1-100 µM
[12] = tested on: HEK293; assay: Activation of PP2A in HEK293 cells assessed as increase in LC3B-II level at 0.1 to 10 uM incubated for 4 hrs by Western blot analysis; type: cell-based; conditions: Homo sapiens, filed as activator, dose 0.1-10 µM
In short: as §2

[13] = tested on: HEK293; assay: Induction of autophagic flux in HEK293 cells expressing GFP-LC3B-RFP at 10 uM incubated for 24 hrs by Hoechst staining based assay; type: functional, cell-based; conditions: Homo sapiens
[14] = tested on: HEK293; assay: Cytotoxicity against HEK293 cells assessed as cell viability at 1 to 100 uM incubated for 24 hrs by MTT assay; type: toxicity, cell-based; conditions: human, hek293, 24 h, dose 1-100 µM
[15] = tested on: HEK293; assay: Activation of PP2A in HEK293 cells assessed as increase in total PP2Ac level at 10 uM incubated for 4 hrs by immunoblot analysis; type: cell-based; conditions: Homo sapiens, filed as activator
In short: as §2

[16] = tested on: HEK293; assay: Activation of PP2A in HEK293 cells assessed as increase in total PP2Ac level at 0.01 to 50 uM incubated for 4 hrs by Western blot analysis; type: cell-based; conditions: Homo sapiens, filed as activator, dose 0.01-50 µM
In short: as §2

[17] = tested on: HEK293; assay: Activation of PP2A in HEK293 cells assessed as increase in LC3B-II level at 10 uM incubated for 4 hrs by immunoblot analysis; type: cell-based; conditions: Homo sapiens, filed as activator
In short: as §2

[18] = tested on: HEK293; assay: Activation of PP2A in HEK293 cells assessed as increase in total PP2Ac level at 10 uM incubated for 24 hrs by immunoblot analysis; type: cell-based; conditions: Homo sapiens, filed as activator
In short: as §2

[19] = target: Dipeptidyl peptidase 2 (Homo sapiens) (UniProt Q9UHL4); assay: Inhibition of recombinant human DPP2 using Lys-Ala-pNA as substrate at 1 to 10 uM preincubated for 15 mins followed by substrate addition and measured for 10 mins; conditions: dose 1-10 µM, time 25.0 min
In short: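 Recombinant human DPP2 with 1 mM Lys-Ala-pNA, pH 5.5, in 100 mM NaAc, 10 mM EDTA and 14 μg/mL aprotinin. Compound at 1 and 10 μM, preincubated 15 min at 37 °C. pNA release read kinetically at 405 nm for at least 10 min at 37 °C.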

[20] = tested on: Mus musculus; assay: as §3, with “cell count” for “dopaminergic neuron immunoreactivity”, “substantia nigra pars compacta” for “striatum”; type: functional, organism-based
[21] = tested on: Mus musculus; assay: Upregulation of total PP2Ac level in C57BL/6JRccHsd mouse brain at 10 mg/kg, ip measured after 45 mins by Western blot analysis; type: functional, organism-based
In short: (§5)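 Mice given 10 mg/kg i.p. in 5% Tween-20 in 0.9% NaCl, with vehicle-injected controls. Brains collected 45 min after injection. Homogenates analysed by Western blot for pPP2A, PP2A and LC3BII, with OD normalized to β-actin or vinculin.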

[22] = target: Dipeptidyl peptidase 9 (Homo sapiens) (UniProt Q86TI2); assay: Inhibition of human DPP9 expressed in Sf9 insect cells using Ala-Pro-para-nitroanilide as substrate at 1 to 10 uM preincubated for 15 mins followed by substrate addition and measured for 10 mins; conditions: dose 1-10 µM, time 25.0 min
Sequence of Dipeptidyl peptidase 9 (Homo sapiens) (Q86TI2 2-863 limits assumed): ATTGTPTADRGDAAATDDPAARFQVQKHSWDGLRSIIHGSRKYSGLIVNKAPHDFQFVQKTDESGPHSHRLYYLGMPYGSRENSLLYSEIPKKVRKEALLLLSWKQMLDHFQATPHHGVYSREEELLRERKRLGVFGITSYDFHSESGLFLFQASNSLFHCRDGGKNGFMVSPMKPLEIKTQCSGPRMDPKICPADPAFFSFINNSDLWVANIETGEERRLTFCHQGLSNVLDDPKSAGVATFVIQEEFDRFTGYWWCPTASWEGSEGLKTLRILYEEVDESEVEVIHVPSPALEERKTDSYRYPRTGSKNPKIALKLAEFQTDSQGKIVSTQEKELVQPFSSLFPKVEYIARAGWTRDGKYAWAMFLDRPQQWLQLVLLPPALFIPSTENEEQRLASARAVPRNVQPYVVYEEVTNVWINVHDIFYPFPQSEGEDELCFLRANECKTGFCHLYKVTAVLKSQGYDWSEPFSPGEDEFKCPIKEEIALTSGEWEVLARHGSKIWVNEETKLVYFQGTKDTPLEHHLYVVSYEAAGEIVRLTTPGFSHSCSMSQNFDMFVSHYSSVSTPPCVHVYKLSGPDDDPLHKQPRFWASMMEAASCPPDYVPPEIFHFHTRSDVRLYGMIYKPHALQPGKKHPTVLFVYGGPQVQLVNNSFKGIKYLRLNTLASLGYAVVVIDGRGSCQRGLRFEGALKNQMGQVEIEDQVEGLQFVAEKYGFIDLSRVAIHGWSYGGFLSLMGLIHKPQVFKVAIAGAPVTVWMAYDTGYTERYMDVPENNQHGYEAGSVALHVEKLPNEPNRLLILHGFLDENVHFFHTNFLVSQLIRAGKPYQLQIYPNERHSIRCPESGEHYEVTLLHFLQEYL
In short: (§6)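 Ala-Pro-pNA substrate at 25 μM for DPP4 (purified from human seminal plasma) or 150 μM for DPP9 (Sf9-expressed). Buffer pH 7.4: 0.05 M HEPES-NaOH, 0.1% Tween-20, 0.1 mg/mL BSA, 150 mM NaCl. Compound at 1 and 10 μM final, preincubated 15 min at 37 °C. pNA release read kinetically at 405 nm for at least 10 min.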

[23] = target: Dipeptidyl peptidase 4 (Homo sapiens) (UniProt P27487); assay: Inhibition of human DPP4 using Ala-Pro-para-nitroanilide as substrate at 1 to 10 uM preincubated for 15 mins followed by substrate addition and measured for 10 mins; conditions: dose 1-10 µM, time 25.0 min
Sequence of Dipeptidyl peptidase 4 (Homo sapiens) (P27487 whole entry, looked up): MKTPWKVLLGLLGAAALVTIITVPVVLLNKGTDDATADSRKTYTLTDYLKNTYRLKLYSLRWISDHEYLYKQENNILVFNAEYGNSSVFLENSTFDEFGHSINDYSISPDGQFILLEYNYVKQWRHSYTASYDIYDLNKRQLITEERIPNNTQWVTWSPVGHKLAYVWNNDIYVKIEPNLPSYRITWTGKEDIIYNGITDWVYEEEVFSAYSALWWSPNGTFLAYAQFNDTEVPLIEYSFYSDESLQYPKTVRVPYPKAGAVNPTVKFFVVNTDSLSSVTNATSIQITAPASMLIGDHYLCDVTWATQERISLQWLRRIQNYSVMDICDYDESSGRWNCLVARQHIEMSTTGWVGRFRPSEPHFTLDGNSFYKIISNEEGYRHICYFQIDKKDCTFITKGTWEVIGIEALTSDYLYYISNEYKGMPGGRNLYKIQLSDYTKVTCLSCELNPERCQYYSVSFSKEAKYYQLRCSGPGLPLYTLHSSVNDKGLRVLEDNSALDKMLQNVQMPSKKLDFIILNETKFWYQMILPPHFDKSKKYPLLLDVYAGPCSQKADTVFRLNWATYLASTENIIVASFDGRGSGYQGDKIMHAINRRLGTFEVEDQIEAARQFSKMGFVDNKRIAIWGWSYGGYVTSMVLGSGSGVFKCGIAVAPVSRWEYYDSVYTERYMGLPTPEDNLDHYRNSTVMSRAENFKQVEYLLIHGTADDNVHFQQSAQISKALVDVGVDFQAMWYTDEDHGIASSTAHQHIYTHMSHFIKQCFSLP
In short: as §6

[24] = tested on: Mus musculus; assay: (§7) Neuroprotective activity against AAV2-CBA-GFP injected C57BL/6JRccHsd mouse model of Parkinson's disease assessed as change in tyrosine hydroxylase positive dopaminergic neuron immunoreactivity in striatum at 10 mg/kg/day, ip administered for 2 weeks by optical density based analysis; type: functional, organism-based
[25] = tested on: Mus musculus; assay: as §7, with “substantia nigra pars compacta” for “striatum”; type: functional, organism-based
[26] = tested on: Mus musculus; assay: Upregulation of LC3B-II level in C57BL/6JRccHsd mouse brain at 10 mg/kg, ip measured after 45 mins by Western blot analysis; type: functional, organism-based
In short: as §5

[27] = In vivo inhibition of PREP in C57BL/6JRccHsd mouse liver at 10 mg/kg, ip measured for 3 hrs by LC-MS analysis relative to control; type: functional
[28] = Drug elimination in C57BL/6JRccHsd mouse brain at 10 mg/kg, ip measured at 180 mins by LC-MS analysis; type: ADME, organism-based; conditions: in vivo, 3 h
In short: as §1

[29] = tested on: HEK293; assay: Activation of PP2A in HEK293 cells assessed as decrease in inactive phosphorylated PP2Ac level at 1 uM incubated for 4 hrs by Western blot analysis; type: cell-based; conditions: Homo sapiens, filed as activator
In short: as §2

[30] = tested on: Mus musculus; assay: Downregulation of alpha-syn oligomer expression in C57BL/6JRccHsd mouse striatum injected with AAV2-CBA-alpha-synuclein virus at 10 mg/kg/day, ip administered for 2 weeks by optical density based analysis; type: functional, organism-based
In short: as §4

[31] = tested on: HEK293; assay: Activation of PP2A in HEK293 cells assessed as increase in LC3B-II level at 10 uM incubated for 24 hrs by immunoblot analysis; type: cell-based; conditions: Homo sapiens, filed as activator
In short: as §2

[32] = tested on: Mus musculus; assay: Anti-parkinson activity in AAV2-CBA-alpha-synuclein virus vector injected Parkinson's disease C57BL/6JRccHsd mouse model assessed as motor deficit by measuring decrease in use of ipsilateral forepaw usage at 10 mg/kg/day, ip administered for 2 to 4 weeks of treatment by cylinder test; type: functional, organism-based; conditions: time 2-4 weeks
In short: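 Male C57BL/6JRCcHsd mice, 10–11 weeks old, got a unilateral AAV2-CBA-αSyn injection above the SNpc. Dosing started 4 weeks later at 10 mg/kg/day i.p. by Alzet minipump. Ipsilateral forepaw use was scored by cylinder test at 6 and 8 weeks post-injection, against vehicle-treated αSyn-injected and AAV-GFP control mice. Two-way ANOVA with Dunnett's comparisons was used.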

[33] = tested on: HEK293; assay: Induction of autophagy in PREP knockout HEK293 cells assessed as LC3B-II expression level at 10 uM incubated for 24 hrs by Western blot analysis; type: functional, cell-based; conditions: Homo sapiens
In short: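 HEK-293 PREP-KO cells, grown with 20% FBS, plated 500,000/well and attached overnight. Treated at 10 μM for 4 or 24 h (0.1% DMSO vehicle), then lysed in RIPA. LC3BII measured by Western blot, 30 μg protein loaded, band OD normalized to β-actin or vinculin.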

[34] = Permeability of the compound across blood brain barrier in C57BL/6JRccHsd mouse at 1.86 uM, ip measured at 15 mins by LC-MS analysis; type: ADME, organism-based; conditions: 0.25 h
In short: as §1

[35] = tested on: Neuron; assay: Cytotoxicity against mouse primary neurons cells assessed as cell viability at 1 to 100 uM incubated for 48 hrs by MTT assay; type: toxicity, cell-based; conditions: dose 1-100 µM
[36] = target: Alpha-synuclein (Homo sapiens) (UniProt P37840); assay: Inhibition of alpha-synuclein (unknown origin) dimerization transfected in PREP knockout HEK293 cells at 10 uM incubated for 4 hrs by luminescence based multimode plate reader method; type: cell-based
In short: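 Split Gaussia luciferase protein-fragment complementation in HEK-293 PREP-KO cells, run like the N2A protocol. Cells transfected with αSyn-Gluc1 and αSyn-Gluc2; 48 h later treated 4 h at 10 μM. Luminescence read after injecting native coelenterazine.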

[37] = target: Alpha-synuclein (Homo sapiens) (UniProt P37840); assay: Inhibition of alpha-synuclein (unknown origin) dimerization transfected in HEK293 cells at 10 uM incubated for 4 hrs by luminescence based multimode plate reader method; type: cell-based
[38] = target: Alpha-synuclein (Homo sapiens) (UniProt P37840); assay: Inhibition of alpha-synuclein (unknown origin) dimerization transfected in mouse Neuro2a cells at 10 uM incubated for 4 hrs by Protein-fragment complementation assay; type: cell-based
[39] = tested on: Mus musculus; assay: Neuroprotective activity against AAV2-CBA-GFP injected C57BL/6JRccHsd mouse model of Parkinson's disease assessed as change in tyrosine hydroxylase positive cell count in substantia nigra pars compacta at 10 mg/kg/day, ip administered for 2 weeks by optical density based analysis; type: functional, organism-based

COc1cc(CCc2nc(C)c(N3CCC[C@H]3C#N)o2)cc(OC)c1
100%: residual activity [1]

Cc1nc(CCCc2ccccc2)oc1N1CCC[C@H]1C#N
Not Active: Drug excretion [28]
Permeable: pBBB [3] | pBBB [34]
~25%: inhibition in vivo at 10 mg/kg [27]
active: Activity [5] | Activity [9] | Activity [12] | Activity [13] | Activity [15] | Activity [16] | Activity [17] | Activity [18] | Activity [21] | Activity [26] | Activity [29] | Activity [30] | Activity [31] | Activity [32] | inhibition [37] | inhibition [38]
Non-Toxic: Activity [11] | Activity [14] | Activity [35]
275 nM: EC50 [4]
inactive: inhibition [2] | Activity [6] | Activity [7] | Activity [8] | Activity [10] | inhibition [19] | Activity [20] | inhibition [22] | inhibition [23] | Activity [24] | Activity [25] | Activity [33] | inhibition [36] | Activity [39]

Reference: ChEMBL document CHEMBL5352503, “Nonpeptidic Oxazole-Based Prolyl Oligopeptidase Ligands with Disease-Modifying Effects on α-Synuclein Mouse Models of Parkinson's Disease” (J Med Chem, 2023)
